Experimental data from different studies.
Protocols differ between the studies behind these lines.
Target: Mitogen-activated protein kinase kinase kinase 11 (MAP3K11, Homo sapiens, UniProt Q16584)

COc1ccc(COc2ccc(Cc3cnc(N)nc3N)cc2OC)cc1 — remaining signal (cell-free assay; 0.5 µM): 101%
O=C(Nc1cnn(-c2csc(C(=O)NC3COC3)c2)c1)Nc1c(F)cccc1Cl — remaining activity (enzyme activity; inhibitor; 5 µM): 84.7%
Cc1nn(CC(F)(F)F)cc1Nc1ncc(Br)c(NCc2ccc(S(N)(=O)=O)cc2)n1 — remaining activity (enzyme activity; inhibitor; radiometric; 1 µM): 82%
CCc1ccccc1C(=O)Nc1n[nH]c2c(C)c(F)c(C3C(C#N)=C(C)N(C)C(C)=C3C#N)cc12 — remaining binding (cell-free assay; competition with immobilised ligand; 1 µM): 88%
O=C(NCCCNc1nc(Nc2cccc(NC(=O)N3CCCC3)c2)ncc1C1CC1)C1CCC1 — remaining activity (enzyme activity; inhibitor; radiometric; 1 µM): 27%
Cn1nc(C(=O)NCc2ccc(C(=O)O)cc2)cc1-c1ccc2[nH]ccc2c1 — remaining binding (cell-free assay; competition with immobilised ligand; 0.1 µM): 87%
Cc1nn(CC(F)(F)F)cc1Nc1ncc(C2CC2)c(NCCCNC(=O)C2CCC2)n1 — remaining activity (enzyme activity; inhibitor; radiometric; 1 µM): 94%
CN1CC(Oc2cnc(C#N)cc2-c2ccn3nc(NC(=O)C4CC4)cc3c2)C1 — inhibition (enzyme activity; inhibitor; 1 µM): 5%
Cc1c(C(=O)O)cc(-c2ccc(C3CCNCC3)cc2)c2ccc(-c3ccc(C(F)(F)F)cc3)cc12 — remaining binding (binding; competition with immobilised ligand; 1 µM): 100%
CN1CCc2cc(Nc3ncc(C4CC4)c(NCCCNC(=O)C4CCC4)n3)ccc2C1 — remaining activity (enzyme activity; inhibitor; radiometric; 1 µM): 44%
COCCOc1nc(-c2ccc(Cl)nc2)nc2c1CN(C(=O)c1ncn3ccccc13)CC2 — remaining binding (cell-free assay; competition with immobilised ligand; 0.1 µM): 100%
O=C1NC(=O)c2cc(Nc3ccc(F)cc3)c(Nc3ccc(F)cc3)cc21 — remaining signal (cell-free assay; 0.5 µM): 98.4%
Cc1nn(CC(F)(F)F)cc1Nc1nccc(NCCc2cnc[nH]2)n1 — remaining activity (enzyme activity; inhibitor; radiometric; 1 µM): 94%
N#Cc1ccc(Nc2ccc3[nH]c(=O)[nH]c3c2)c(Cl)c1 — remaining binding (cell-free assay; competition with immobilised ligand; 1 µM): 100%
O=C(NCCCNc1nc(Nc2cccc(NC(=O)N3CCCC3)c2)ncc1I)c1cccs1 — remaining activity (enzyme activity; inhibitor; radiometric; 1 µM): 1%
Cc1ccc(NC(=O)c2ccc(CN3CCN(C)CC3)cc2)cc1Nc1nc(-c2cccnc2)cs1 — remaining signal (cell-free assay; 0.5 µM): 101%
CC(C)(O)c1cncc(-c2nc3ccc(F)cc3n2C2CC2)c1 — remaining binding (cell-free assay; competition with immobilised ligand; 1 µM): 100%
O=C1Nc2ccc(Cl)cc2C1=Cc1cc(Cl)c(O)c(Cl)c1 — remaining signal (cell-free assay; 0.5 µM): 60.4%
Cc1ccc(C(=O)NCc2ccsc2)cc1C#Cc1cn(C(C)C)c2ncnc(N)c12 — activity vs control (enzyme activity; inhibitor; 1 µM): 8%
